Active and inactive are the calls of the source. The calls are words filed in the database; no cut-off is given here.
What was measured:
[1] = test system: dengue virus type 2; assay: Inhibition of Dengue virus 2 NS5 assessed as reduction in NS5-3' UTR RNA at 25 uM incubated for 1 hr followed by 3' UTR RNA addition and measured after 20 mins by REMSA
How it was run: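 RNA electrophoretic mobility shift with DENV NS5 at 1.28 μM and RNA at 0.16 μM (RNA/NS5 1:8), compound at 25 μM, 37 °C. Order of addition: compound, then NS5, then RNA. Band shift from complex formation scored on gel.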

[2] = Selectivity index, ratio of CC50 for human HuH7 cells to EC50 for Dengue virus 2 EDEN 3295 infected in human HuH7 cells; format: toxicity, cell-based; conditions: read-out: Ratio CC50/EC50
How it was run: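 Selectivity index is CC50 (CellTiter-Glo, HuH7) divided by EC50 (plaque assay, DENV2 EDEN 3295, 48 h, HuH7).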

[3] = test system: dengue virus type 2; assay: Antiviral activity against Dengue virus 2 EDEN 3295 infected in human HuH7 cells assessed as reduction in virus replication incubated for 48 hrs by plaque reduction assay; format: functional, organism-based; conditions: EDEN 3295, Huh-7, 48 h
How it was run: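 DENV2 EDEN 3295 in human hepatoma HuH7 cells, treated 48 h. Infectious virus quantified by plaque assay. Dose–response from 0.01 to 100 μM after an initial 10 μM screen. EC50 is the concentration giving 50% inhibition of replication, reported as average ± SD of two independent experiments.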

[4] = Cytotoxicity against human HuH7 cells assessed as reduction in cell viability incubated for 48 hrs by CellTiter Glo Luminescent assay; format: cell-based, Huh-7
How it was run: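 HuH7 viability was read by CellTiter-Glo luminescence in parallel with the infection dose–response. CC50 is the concentration reducing viability by 50%.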

[5] = Selectivity index, ratio of CC50 for human HuH7 cells to EC50 for Zika virus H/PF/2013 infected in human HuH7 cells; format: toxicity, cell-based; conditions: read-out: Ratio CC50/EC50
How it was run: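 Selectivity index is CC50 (CellTiter-Glo, HuH7) divided by EC50 (plaque assay, ZIKV H/PF/2013, 24 h, HuH7).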

[6] = test system: dengue virus type 2; assay: Inhibition of Dengue virus NS5 RNA-dependent RNA polymerase assessed as reduction in elongation activity at 30 uM incubated for 1 hr relative to control
How it was run: (§1)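 Purified recombinant full-length DENV2 NS5 polymerase was tested in two formats: primer-independent (de novo initiation) and primer-dependent (elongation). Compound at a single 30 μM; % inhibition reported.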

[7] = test system: Zika virus; assay: Antiviral activity against Zika virus H/PF/2013 infected in human HuH7 cells assessed as reduction in virus replication incubated for 24 hrs by plaque reduction assay; format: functional, organism-based; conditions: H/PF/2013, Huh-7, 24 h
How it was run: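 ZIKV H/PF/2013 in HuH7 cells, treated 24 h. Titres read by plaque assay. EC50 is the concentration giving 50% inhibition of replication, reported as average ± SD of two independent experiments.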

[8] = Inhibition of Dengue virus NS5 RNA-dependent RNA polymerase assessed as reduction in elongation activity incubated for 1 hr; design: species or system dengue virus type 2
How it was run: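 Elongation (primer-dependent) activity of purified recombinant full-length DENV2 NS5 was measured over a concentration series with fluorescence read-out. Compound-only wells corrected for autofluorescence. IC50 is 50% inhibition of elongation, average ± SD from one experiment in duplicate.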

[9] = test system: dengue virus type 2; assay: Inhibition of Dengue virus NS5 RNA-dependent RNA polymerase assessed as reduction in de novo initiation activity at 30 uM incubated for 1 hr relative to control; how it was run: as §1
[10] = test system: dengue virus type 3; assay: Antiviral activity against Dengue virus 3 infected in human HuH7 cells assessed as reduction in virus replication incubated for 48 hrs by plaque reduction assay; format: functional, organism-based; conditions: Huh-7, 48 h
[11] = test system: dengue virus type 1; assay: Antiviral activity against Dengue virus 1 infected in human HuH7 cells assessed as reduction in virus replication incubated for 48 hrs by plaque reduction assay; format: functional, organism-based; conditions: Huh-7, 48 h
[12] = Inhibition of Dengue virus full length NS2b-NS3/NS5 interaction incubated for 1 hr by ELISA
How it was run: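 Competitive ELISA measuring DENV NS3–NS5 binding across compound concentrations. IC50 reported as average ± SD from one experiment in duplicate.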

[13] = test system: dengue virus type 4; assay: Antiviral activity against Dengue virus 4 infected in human HuH7 cells assessed as reduction in virus replication incubated for 48 hrs by plaque reduction assay; format: functional, organism-based; conditions: Huh-7, 48 h
[14] = test system: dengue virus type 2; assay: Antiviral activity against Dengue virus 2 EDEN 3295 clone 4_R infected in human HuH7 cells assessed as reduction in viral titer over 10 passages incubated for 72 hrs by resistance development assay; format: functional, organism-based; conditions: EDEN 3295, Huh-7, 72 h
How it was run: (§2)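 Virus came from HuH7 serial passage under increasing compound concentrations (72 h each, to P10) and was expanded in C6/36 cells. P10 parental DENV2 or resistant-clone virus was then tested dose-dependently in HuH7 cells with 48 h compound treatment, measuring viral inhibition. Single experiment with duplicates.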

[15] = test system: dengue virus type 2; assay: Antiviral activity against Dengue virus 2 EDEN 3295 clone 4_R infected in human HuH7 cells assessed as reduction in viral titer at 10 uM over 10 passage incubated for 72 hrs by resistance development assay relative to control; format: functional; conditions: EDEN 3295, Huh-7, 72 h
How it was run: (§3)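 Resistance selection: DENV2-infected HuH7 cells were passaged under rising compound concentrations, 72 h per passage, up to P10. P10 viruses (parental or resistant clone) were expanded in C6/36 insect cells. Susceptibility was then tested in HuH7 at a single 10 μM dose, read as viral titer reduction versus control. Two independent experiments in duplicate; average ± SD.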

[16] = test system: dengue virus type 2; assay: Antiviral activity against Dengue virus 2 EDEN 3295 infected in human HuH7 cells assessed as reduction in viral titer at 10 uM over 10 passage incubated for 72 hrs by resistance development assay relative to control; format: functional; conditions: EDEN 3295, Huh-7, 72 h; how it was run: as §3
[17] = test system: dengue virus type 2; assay: Antiviral activity against Dengue virus 2 EDEN 3295 infected in human HuH7 cells assessed as reduction in viral titer over 10 passages incubated for 72 hrs by resistance development assay; format: functional, organism-based; conditions: EDEN 3295, Huh-7, 72 h; how it was run: as §2

O=C(NCc1ccc(O)cc1)c1cc(-c2ccccc2)c(=O)n2c1sc1ccc(OC3CCCCC3)cc12
inhibition [1]: inactive | selectivity ratio [2]: > 50 | EC50 [3]: 1.8 µM | CC50 at 48 h [4]: > 100 µM | selectivity ratio [5]: > 100 | inhibition [6]: 44.8% | EC50 [7]: 1 µM

O=C(N[C@@H](CO)C(=O)O)c1cc(-c2ccccc2)c(=O)n2c1sc1ccc(OC3CCCCC3)cc12
IC50 [8]: 19.8 µM | inhibition [6]: 97.5% | inhibition [9]: 44.8%

O=C(N[C@@H](Cc1cccc(O)c1)C(=O)O)c1cc(-c2ccccc2)c(=O)n2c1sc1ccc(OC3CCCCC3)cc12
selectivity ratio [2]: > 30 | EC50 [3]: 2.9 µM | CC50 at 48 h [4]: > 100 µM | selectivity ratio [5]: > 100 | EC50 [10]: 4.3 µM | EC50 [11]: 3.2 µM | IC50 [12]: 18.1 µM | IC50 [8]: 14.5 µM | EC50 [13]: 5.9 µM | inhibition [6]: 94.1% | EC50 [7]: 0.8 µM | inhibition [9]: 12.6%

O=C(N[C@@H](Cc1ccc(O)cc1)C(=O)O)c1cc(-c2ccccc2)c(=O)n2c1sc1ccc(OC3CCCCCC3)cc12
selectivity ratio [2]: 30 | EC50 [3]: 3.7 µM | CC50 at 48 h [4]: 100 µM | selectivity ratio [5]: > 50 | IC50 [12]: 33.8 µM | IC50 [8]: 9.62 µM | inhibition [6]: 92.1% | EC50 [7]: 1.6 µM | inhibition [9]: 30.5%

Cn1cc(C(=O)N[C@@H](Cc2ccc(O)cc2)C(=O)O)cc(-c2ccccc2)c1=O
inhibition [6]: 70.2% | inhibition [9]: 35.6%

O=C(N[C@@H](Cc1ccc(O)cc1)C(=O)O)c1cc(-c2ccccc2)c(=O)n(-c2cccc(OC3CCCCC3)c2)c1
IC50 [8]: 81.3 µM | inhibition [6]: 72.1% | inhibition [9]: 36.4%

O=C(NCCO)c1cc(-c2ccccc2)c(=O)n2c1sc1ccc(OC3CCCCC3)cc12
selectivity ratio [2]: 43 | EC50 [3]: 1.9 µM | CC50 at 48 h [4]: 86.3 µM | selectivity ratio [5]: 43 | inhibition [6]: 63.3% | EC50 [7]: 1.8 µM | inhibition [9]: 10%

O=C(NCc1ccccc1)c1cc(-c2ccccc2)c(=O)n2c1sc1ccc(OC3CCCCC3)cc12
inhibition [6]: 31.2%

O=c1c(-c2ccccc2)ccc2sc3ccc(OC4CCCCC4)cc3n12
inhibition [1]: inactive | inhibition [6]: 6.3%

C#C[C@@]1(O)[C@H](O)[C@@H](CO)O[C@H]1n1ccc2c(N)ncnc21
selectivity ratio [2]: 100 | EC50 [3]: 1 µM | CC50 at 48 h [4]: 100 µM | selectivity ratio [5]: > 100 | EC50 [7]: 0.2 µM

O=C(N[C@@H](Cc1ccc(O)cc1)C(=O)O)c1cc(-c2ccccc2)c(=O)n2c1sc1ccc(OC3CCCCC3)cc12
selectivity ratio [2]: > 50 | EC50 [3]: 2.1 µM | CC50 at 48 h [4]: > 100 µM | selectivity ratio [5]: > 100 | EC50 [10]: 2.8 µM | EC50 [11]: 2.8 µM | IC50 [12]: 42.4 µM | IC50 [8]: 9.16 µM | EC50 [13]: 1.7 µM | inhibition [6]: 93% | EC50 [7]: 0.4 µM | inhibition [9]: 40.7%

O=C(O)CCNC(=O)c1cc(-c2ccccc2)c(=O)n2c1sc1ccc(OC3CCCCC3)cc12
inhibition [1]: Active | selectivity ratio [2]: > 30 | EC50 [3]: 3.5 µM | CC50 at 48 h [4]: > 100 µM | selectivity ratio [5]: > 100 | EC50 [10]: 7.8 µM | EC50 [11]: 7 µM | IC50 [12]: 23.7 µM | EC50 [14]: 11.4 µM | IC50 [8]: 37.8 µM | EC50 [13]: 6.9 µM | inhibition at 10 µM [15]: 20% | inhibition [6]: 77.6% | EC50 [7]: 1 µM | inhibition at 10 µM [16]: 80% | EC50 [17]: 5.3 µM

Source: ChEMBL document CHEMBL4613293, “Pyridobenzothiazolones Exert Potent Anti-Dengue Activity by Hampering Multiple Functions of NS5 Polymerase” (ACS Med Chem Lett, 2020)
